These results are taken from article PMC11310375 (EJNMMI Radiopharmacy and Chemistry, 2024).

One assay concerns HeLa cells. As to the kind of experiment: Caspase activity assay with fluorogenic substrate Ac-DEVD-AMC in cell lysates. It is filed as cell-based, human. As to conditions: HeLa cells treated with STS. The method, boiled down: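 HeLa cells were seeded at 0.3×10^6 per well in supplemented DMEM at 37 °C, 5% CO₂. […] Cells were lysed in hypotonic PIPES/NP-40 buffer pH 7.4 on ice. Lysate (20 μg protein) was incubated with 50 μM Ac-DEVD-AMC in 100 μL caspase buffer for 1 h at 37 °C. AMC fluorescence (ex 360/em 460) was converted to pmol by free-AMC standard curve; mean of three.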

In a further assay the test system is Jurkat cells. As to conditions: ref Solania et al. [2019]; cited from earlier work.
Assay [1] addresses T1, caspase-3 (Homo sapiens, UniProt P42574).
T1 sequence (P42574 29-175 limits assumed): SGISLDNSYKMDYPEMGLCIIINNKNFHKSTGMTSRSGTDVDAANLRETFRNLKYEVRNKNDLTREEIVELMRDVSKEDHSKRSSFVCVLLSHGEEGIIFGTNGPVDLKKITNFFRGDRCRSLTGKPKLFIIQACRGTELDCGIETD
T1 sequence (P42574 176-277 limits assumed): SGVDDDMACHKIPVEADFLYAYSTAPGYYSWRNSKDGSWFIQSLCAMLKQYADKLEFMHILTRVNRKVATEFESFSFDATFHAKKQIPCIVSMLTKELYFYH
As to the kind of experiment: Biochemical inhibition assay, kinact/Ki with Ac-DEVD-AMC substrate. A digest of the protocol:
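Ac-DEVD-AMC was 50 µM final and inhibitor 20 to 80 nM final. Reference inhibitor Ac-ATS010-KE was run alongside. kinact/Ki was derived as for the AMAC assay.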

In assay [2] the target is T1, caspase-3. As to conditions: cited from earlier work.
In a further assay the target is T2, caspase-7 (Homo sapiens, UniProt P55210).
T2 sequence (P55210 24-198 limits assumed): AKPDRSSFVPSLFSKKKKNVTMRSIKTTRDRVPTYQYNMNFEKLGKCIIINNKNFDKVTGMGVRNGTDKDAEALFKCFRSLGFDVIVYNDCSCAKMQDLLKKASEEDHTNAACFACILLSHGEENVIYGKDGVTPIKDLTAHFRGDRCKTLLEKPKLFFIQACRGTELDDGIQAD
T2 sequence (P55210 207-303 limits assumed): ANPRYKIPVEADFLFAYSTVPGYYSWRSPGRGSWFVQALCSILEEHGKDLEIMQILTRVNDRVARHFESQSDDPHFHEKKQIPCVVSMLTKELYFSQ
As to the kind of experiment: Biochemical inhibition assay, kinact/Ki with AMAC substrate. The following applies: AMAC-substrates, N = 4. A digest of the protocol: (§1)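 Continuous fluorogenic inactivation assay with Ac-DEVD-AMAC at 100 μM final. Final enzyme concentrations were 1 nM caspase-3 and 5 nM caspase-7. Enzyme was added to substrate plus inhibitor, and fluorescence (ex 320/em 460) was read immediately. Progress curves were fit to F = -[v₀(1-exp(-kobst))/kobs-Fmax] to give kinact and Ki.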

A further assay concerns the target T3, caspase-6 (Homo sapiens, UniProt P55212).
T3 sequence (P55212 24-179 limits assumed): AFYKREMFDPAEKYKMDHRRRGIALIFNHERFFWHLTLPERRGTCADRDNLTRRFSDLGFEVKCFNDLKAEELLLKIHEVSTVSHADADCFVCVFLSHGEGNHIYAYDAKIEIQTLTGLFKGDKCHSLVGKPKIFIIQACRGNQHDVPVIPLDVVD
T3 sequence (P55212 194-293 limits assumed): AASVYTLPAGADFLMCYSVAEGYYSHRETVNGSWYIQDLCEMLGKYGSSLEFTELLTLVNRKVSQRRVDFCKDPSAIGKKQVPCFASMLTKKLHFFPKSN
The assay can be described thus: Biochemical inhibition assay, kinact/Ki with AMAC substrate. As to conditions: AMAC-substrates, N = 4. A digest of the protocol: (§2)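 Caspase-8 (25 nM), caspase-9 (100 nM) and caspase-10 (20 nM) used Ac-IETD-AMAC; caspase-9 and caspase-10 buffers also had 0.7 M sodium citrate. Caspase-6 (25 nM) used Ac-VEID-AMAC. Fluorescence (ex 320/em 460) was read immediately, and progress curves were fit for kinact and Ki.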

A further assay concerns the target caspase-8 (Homo sapiens, UniProt Q14790). Described as above. As to conditions: AMAC-substrates, N = 4. A digest of the protocol:
as §2

Another assay addresses T4, caspase-9 (Homo sapiens, UniProt P55211).
T4 sequence (P55211 1-315 limits assumed): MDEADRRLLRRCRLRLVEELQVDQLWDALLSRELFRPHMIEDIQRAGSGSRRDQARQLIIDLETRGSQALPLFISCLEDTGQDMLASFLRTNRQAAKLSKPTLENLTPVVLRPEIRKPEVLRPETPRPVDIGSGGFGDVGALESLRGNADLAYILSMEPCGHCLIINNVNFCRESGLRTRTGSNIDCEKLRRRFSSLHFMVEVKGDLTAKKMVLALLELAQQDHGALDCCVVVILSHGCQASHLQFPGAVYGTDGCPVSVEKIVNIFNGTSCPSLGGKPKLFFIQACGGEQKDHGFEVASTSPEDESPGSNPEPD
T4 sequence (P55211 331-416 limits assumed): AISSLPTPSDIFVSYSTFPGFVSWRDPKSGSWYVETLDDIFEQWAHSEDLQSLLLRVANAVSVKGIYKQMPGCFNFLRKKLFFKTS
Described as above. The following applies: AMAC-substrates, N = 4. A digest of the protocol: as §2

Assay [3] concerns the target T1, caspase-3. As to the kind of experiment: Biochemical inhibition assay, kinact/Ki with AMAC substrate. As to conditions: AMAC-substrates, N = 4. The method, boiled down:
as §1

The target of the next assay is T5, caspase-10 (Homo sapiens, UniProt Q92851).
T5 sequence (Q92851 220-415 limits assumed): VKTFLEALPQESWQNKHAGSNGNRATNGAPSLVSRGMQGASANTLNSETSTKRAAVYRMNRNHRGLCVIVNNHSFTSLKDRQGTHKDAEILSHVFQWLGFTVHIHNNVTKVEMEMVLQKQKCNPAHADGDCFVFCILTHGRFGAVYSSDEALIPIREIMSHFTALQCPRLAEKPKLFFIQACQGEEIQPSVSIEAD
T5 sequence (Q92851 416-521 limits assumed): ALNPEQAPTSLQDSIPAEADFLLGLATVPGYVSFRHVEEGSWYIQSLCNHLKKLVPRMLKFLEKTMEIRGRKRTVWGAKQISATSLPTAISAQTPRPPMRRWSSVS
The assay can be described thus: Biochemical inhibition assay, kinact/Ki with AMAC substrate. As to conditions: AMAC-substrates, N = 4. A digest of the protocol: as §2

For another assay, the system named is HT29 tumours. The assay can be described thus: Caspase activity in tumour homogenates with fluorogenic substrate. It is filed as in vivo, CD1^−/− nude mice. The following applies: 24 h after treatment. The method, boiled down: (§3)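 Female CD1 nude mice bore subcutaneous hind-leg xenografts: COLO205 at 2×10⁶ cells, HT29 at 10×10⁶. At about 200 mm³, mice received conatumumab or IgG1 isotype, 1.5 mg/kg i.p. Tumours were taken 24 h later and homogenised. Homogenate (20 μg protein) was incubated with 50 μM Ac-DEVD-AMC in caspase buffer, 1 h, 37 °C. AMC (ex 360/em 460) was quantified in pmol against a free-AMC standard; N = 3.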

A further assay concerns COLO205 tumours. Described as above. It is filed as in vivo, CD1^−/− nude mice. The following applies: 24 h after treatment. The method, boiled down:
as §3

Sequence of caspase-8 (Q14790 217-374 limits assumed): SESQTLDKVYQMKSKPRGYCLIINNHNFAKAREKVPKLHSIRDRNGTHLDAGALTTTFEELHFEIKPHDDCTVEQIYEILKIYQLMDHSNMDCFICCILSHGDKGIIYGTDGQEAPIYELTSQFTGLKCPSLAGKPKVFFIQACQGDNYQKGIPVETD
Sequence of caspase-8 (Q14790 385-479 limits assumed): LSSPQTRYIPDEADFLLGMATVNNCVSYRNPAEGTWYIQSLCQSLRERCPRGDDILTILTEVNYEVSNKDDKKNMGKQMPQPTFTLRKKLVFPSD

Regarding `CN[C@@H]1C[C@H]2O[C@@](C)([C@@H]1OC)n1c3ccccc3c3c4c(c5c6ccccc6n2c5c31)C(=O)NC4` [STS, staurosporine], the “AMC liberation (caspase activity)” value in the assay with HeLa cells turned out to be 1598 ± 444 pmol AMC.
“Ac-3Pal-Asp-Phe(F5)-Phe-Asp-KE [Ac-ATS010-KE, reference compound]”: the “protection from MegaFasL-induced apoptosis” value in the assay with Jurkat cells was “able to protect Jurkat cells from MegaFasL-induced apoptosis”. Further, the “kinact/Ki caspase-3” value on caspase-3 [1] was 46.48 ± 9.96 × 10^4.s^−1.M^−1. The “increase of kinact/Ki for caspase-3 over the DW3 sequence” value at caspase-3 [2] (ref Solania et al. [2019]) is 154 fold. Further, at caspase-7, the “kinact/Ki C7” value is 190000 M⁻¹ s⁻¹. Further, the “kinact/Ki C6” value on caspase-6 is 300 M⁻¹ s⁻¹. In addition, the “kinact/Ki C8” value at caspase-8 is 25000 M⁻¹ s⁻¹. Also, the “kinact/Ki C9” value on caspase-9 turned out to be 14000 M⁻¹ s⁻¹. Also, the “kinact/Ki C3” value on caspase-3 [3] turned out to be 1.7e+06 M⁻¹ s⁻¹. Also, the “kinact/Ki C10” value on caspase-10 worked out at 1000 M⁻¹ s⁻¹.
On to “Ac-3Pal-Asp-βhLeu-Phe-Asp-KE [Ac-DW3-KE]”, for which the “efficiency in inactivation of caspase-3, less than Ac-DEVD-KE” value on caspase-3 [2] (ref Solania et al. [2019]) was 500 times. On caspase-3 [2] (ref Vickers et al. [2013]), the “selectivity for caspase-3 against caspase-7” value is recorded as 120 fold and the “selectivity for caspase-3 against caspase-8” value was 58 fold.
For “conatumumab: apoptosis-inducing therapy (Amgen) given to tumour-bearing mice, compared with IgG1 isotype control”, the “caspase activity, liberated AMC” value is given as 679 ± 63 pmol liberated AMC with HT29 tumours and 15,119 ± 761 pmol liberated AMC in the assay with COLO205 tumours.
